Rows were chosen to be rich in hits. Some 2.6% of all compounds tested hit in one or more screens of this group.
MEKK3 PB1 HTS = MEKK3-MEK5 PB1 interaction, increase or decrease | bead-based flow cytometry, Alexa488-MEK5 binding to MEKK3; actives lie on both sides; 0 = blocked by unlabeled MEK5, 100 = vehicle | binding response (% of control), % at 10 µM | 290,000 tested, 1.4% active | AID 1529;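 active = binding response more than 3 SD above or below the average of its plate-row segment, actives on both sides; inconclusive = wells at one plate position flagged as instrument error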;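 also: Alexa488 bead fluorescence after subtracting the streptavidin-only scavenger bead signal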
Target sequence (Q99759 whole entry, looked up): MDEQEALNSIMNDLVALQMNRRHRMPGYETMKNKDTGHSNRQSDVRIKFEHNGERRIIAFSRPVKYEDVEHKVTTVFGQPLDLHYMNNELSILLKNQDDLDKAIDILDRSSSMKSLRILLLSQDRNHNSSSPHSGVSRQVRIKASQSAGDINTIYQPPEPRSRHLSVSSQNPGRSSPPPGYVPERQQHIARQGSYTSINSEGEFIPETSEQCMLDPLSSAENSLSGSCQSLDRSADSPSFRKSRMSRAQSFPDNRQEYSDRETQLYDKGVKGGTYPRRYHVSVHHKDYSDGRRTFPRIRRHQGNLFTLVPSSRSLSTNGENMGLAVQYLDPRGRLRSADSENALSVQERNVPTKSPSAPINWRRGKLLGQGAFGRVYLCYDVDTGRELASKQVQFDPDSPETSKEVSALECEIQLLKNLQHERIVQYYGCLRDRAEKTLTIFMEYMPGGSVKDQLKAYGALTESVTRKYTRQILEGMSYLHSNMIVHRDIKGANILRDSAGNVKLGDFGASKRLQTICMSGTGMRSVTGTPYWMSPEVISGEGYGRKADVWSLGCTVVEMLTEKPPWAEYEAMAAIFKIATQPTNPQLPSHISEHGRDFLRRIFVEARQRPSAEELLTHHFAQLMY
MEKK2 mut-MEK5 = signal of MEK5 binding to mutant human MEKK2 PB1 domain; bead flow cytometry, Alexa488-MEK5 binding to MEKK2 mutant; percent response, % at 10 µM; 290,000 tested, 0.35% active; in the data active = percent response above about 24%, passing the limit was not always enough
MEKK2wt PB1 HTS = raises or lowers MEK5 binding to wildtype human MEKK2 PB1 domain; bead flow cytometry, Alexa488-MEK5 binding to MEKK2 WT; actives lie on both sides; binding response (% of control), % at 10 µM; 290,000 tested, 1.1% active; AID 1531; in the data active = binding response below about 67% or above about 130%; inconclusive = no clear call, values can overlap the other calls; inactive = in between
Lipid droplet = hepatic lipid droplet formation modulation | AML12 mouse hepatocytes, oleate lipid droplets, BODIPY imaging | inhibition, % at 6.5 µM | 240,000 tested, 0.4% active | AID 1656;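 active = lipid droplet intensity inhibited by at least 50%, with more than 500 cells counted; inconclusive = wells with under 300 cells, treated as cytotoxic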
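Assay system: AML12 hepatocytes (mouse) / Also added: 100 µM oleic acid challenge / Times: overnight treatment with compound plus oleate / Detection: high-content imaging of BODIPY-stained droplets and DAPI nuclei / Evaluation: % inhibition of lipid droplet signal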
MEKK2wt confirm = raises or lowers MEK5 binding to wildtype human MEKK2, retest | bead flow cytometry, Alexa488-MEK5 binding to MEKK2 WT; actives lie on both sides | shares compounds with MEKK3 PB1 HTS | 5,900 tested, 2.4% active | binding response (% of control), % at 10 µM; in the data active = binding response below about 16% or above about 210%; inactive = in between
MEKK2mut-MEK5 = signal of MEK5 binding to mutant human MEKK2, retest | shares compounds with MEKK3 PB1 HTS | bead flow cytometry, Alexa488-MEK5 binding to MEKK2 mutant | percent response, % at 10 µM | 5,900 tested, 2% active | AID 1893; in the data active = percent response mostly above about 71%, no sharp cut-off; inactive = mostly below about 38%;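 also: higher means compound restores mutant binding toward wildtype level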
MEKK3-MEK5 inh = confirmation of inhibitors of MEK5 binding to human MEKK3; shares compounds with MEKK3 PB1 HTS; bead flow cytometry, Alexa488-MEK5 binding to MEKK3; hits give low values; binding response (% of control), % at 10 µM; 5,900 tested, 1.8% active;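 active = binding response below 72% of control, or above a set upper limit, though filed actives all read lower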;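 also: 100% = DMSO only wells and 0% = binding blocked by excess unlabeled MEK5; lower values mean stronger disruption of MEK5 binding to MEKK3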
Active calls of the source: *; u = inconclusive; x = not tested or not shown; [ ] = remark or other dose.

SMILES	MEKK3 PB1 HTS	MEKK2 mut-MEK5	MEKK2wt PB1 HTS	Lipid droplet	MEKK2wt confirm	MEKK2mut-MEK5	MEKK3-MEK5 inh
O=S(=O)(NC(=S)NC1CCCCC1)c1ccccc1	4.0*[inhibitor]	-23	6.0*[inhibitor]	21	99	-2	100
COCCNC(=O)C(c1ccc(F)cc1)N(C(=O)CCC(=O)Nc1ccccn1)C1CCCCC1 (configuration not stated)	102	2	100	-3	x	x	x
c1nc(NCCN2CCOCC2)c2sc3nc(N4CCOCC4)c4c(c3c2n1)CCC4	99	1	102	x	x	x	x
CCCOc1ccc(CCC(=O)O)cc1	100	-6	94	-10	x	x	x
CCOC(=O)c1c(CN2CCN(C)CC2)n(-c2ccccc2)c2cc(Br)c(O)cc12	103	13	130	26	x	x	x
Oc1ccc(/C=N/N=C(c2ccccc2)c2ccccc2)c(O)c1O	96	4	96	-2	x	x	x
CCOc1ccc(-n2c(SCc3cc(=O)oc4cc(C)c(C(C)C)cc34)nnc2-c2cccnc2)cc1	128*	0	102	-16	107	5	107
C=CCSc1n[nH]c(-c2ccc(OCCC)cc2)n1	101	4	108	37	x	x	x
Cc1cc(C)n2nc(SCC(=O)NCc3ccco3)nc2n1	77*[inhibitor]	-7	87	x	104	3	101
CSc1ccc(C(=O)C2CCCN(C(=O)CCc3c(C)nn(C)c3C)C2)cc1 (configuration not stated)	105	8	110	-6	x	x	x
CNC(=S)N1CCc2cc(OC)c(OC)cc2C1COc1ccc(OC)cc1 (configuration not stated)	105	-3	101	13	x	x	x
Cc1cccc(NCC(=O)N/N=C\c2cccc(Oc3ccccc3)c2)c1	100	-1	102	-40	x	x	x
COC(=O)Cc1cc(=O)n(-c2nc3ccccc3[nH]2)[nH]1	73*[inhibitor]	-4	80	2	98	0	101
O=C(C[n+]1cccc(CNC(=O)c2ccc(OC(F)F)cc2)c1)Nc1cc(C(F)(F)F)ccc1Cl	101	25	144*	4	155	18	102
Cc1cccc(-c2nc(CSc3nc4c(c(=O)[nH]3)CCC4)c(C)o2)c1	113	-3	101	0	x	x	x
Cc1ccc2oc(-c3cccc(N)c3)nc2c1	97	-4	96	7	x	x	x
O=C(CCC(=O)Nc1ccc(Cl)cc1Cl)NNC(=O)[C@@H]1CCCC[C@@H]1C(=O)O	1.0*[inhibitor]	-21	1.0*[inhibitor]	19	93	-8	95
Cc1cccc(NC(=O)N2CCC(NC(=O)c3ccccc3C)CC2)c1	2.0*[inhibitor]	-17	2.0*[inhibitor]	x	96	2	105
COc1ccc(CCNCC2C(Oc3ccc(Cl)cc3)C(=O)N2c2ccccc2C)cc1OC (configuration not stated)	106	32	155*	-39	126	12	102
O=C(COC(=O)C1(c2ccc(F)cc2)CCCC1)Nc1ncc(C(F)(F)F)cc1Cl	133*	2	111	13	101	-2	102
COc1ccc(CCNC(=O)CSc2ccc(-c3ccccc3)nn2)cc1	131*	0	104	-6	99	-12	97
CCOP(=O)(c1ccccc1)C(O)c1ccc([N+](=O)[O-])cc1 (configuration not stated)	99	3	100	-4	x	x	x
CN1CCN(S(=O)(=O)c2cccc(C(=O)Nc3ccccc3N3CCCC3)c2)CC1	111	10	115	-34	x	x	x
O=C(Nc1ccc(Cl)c(Cl)c1)Nc1ccc(N2CCCC2)c(S(=O)(=O)Nc2ccccc2Cl)c1	107	44	44*[inhibitor]	2	102	4	104
COc1cc(/C=N/OCC(=O)Nc2ccc(OC(F)F)cc2)ccc1OCc1ccccc1	135*	-1	108	8	99	-7	101
SMILES	MEKK3 PB1 HTS	MEKK2 mut-MEK5	MEKK2wt PB1 HTS	Lipid droplet	MEKK2wt confirm	MEKK2mut-MEK5	MEKK3-MEK5 inh
CCOc1ccc(NC(=O)c2ccc3c(SCC(=O)O)c4c(nc3c2)CCCC4)cc1	137*	4	113	13	95	-7	100
CCN(CC)CCNC(=O)C(=O)NCC1OCCN1S(=O)(=O)c1cccs1 (configuration not stated)	103	20	137*	8	109	5	101
Cc1ccc2cc(C#N)c(SCC(=O)NCc3ccco3)nc2c1	2.0*[inhibitor]	-17	2.0*[inhibitor]	x	98	-6	100
COc1cc(C(Nc2ccc(S(=O)(=O)NCC3CCCO3)cc2)C(=O)NC(C)(C)C)cc(OC)c1OC (configuration not stated)	129*	30	121	10	102	1	99
O=C(CSc1nc(-c2ccco2)cc(C(F)(F)F)n1)NN1CCOCC1	102	1	102	18	x	x	x
CCC(=O)NCCNc1ccc([N+](=O)[O-])cn1	74*[inhibitor]	-1	93	2	103	-1	99
Cc1ccc(NC(=O)C(NC2CCCC2)c2ccccc2)cc1Cl (configuration not stated)	105	37	142*	-2	115	9	102
CCN1C(=O)/C(=C2/Sc3ccccc3N2CC)SC1=S	99	-1	95	1	x	x	x
O=C1C2C3CCC(C3)C2C(=O)N1c1ccc2ccccc2c1 (configuration not stated)	101	9	112	0	x	x	x
CCn1c(N2CCN(C(=O)C34CC5CC(CC(C5)C3)C4)CC2)nc2ccccc21	0.0*[inhibitor]	-15	0.0*[inhibitor]	-23	99	-3	98
c1ccc(-n2nnnc2Oc2cccc3cccnc23)cc1	0.0*[inhibitor]	-25	-8.0*[inhibitor]	-4	97	-5	103
COCCCn1c(=O)c2ccccc2n(Cc2ccc(C)cc2)c1=O	102	1	98	13	x	x	x
O=C(O)c1ccc(CNCc2cccc(Oc3ccccc3)c2)cc1	106	9	105	1	x	x	x
CCCN1C(=O)/C(=C/c2c(NCCCOCC)nc3c(C)cccn3c2=O)SC1=S	106	1	94	x	x	x	x
CCOc1ccc(CNCCc2ccc(S(N)(=O)=O)cc2)cc1	97	-8	91	9	x	x	x
COCCN(C(=O)CNC(=O)c1cccs1)C(C(=O)NC(C)(C)C)c1ccccc1 (configuration not stated)	98	-2	95	2	x	x	x
CCc1nn(CC(=O)NCCCN(CC)Cc2ccccc2)c(=O)c2cc3sccc3n12	105	6	104	-30	x	x	x
O=C(O)c1cc(-c2cccc(Cl)c2)nc2nc(N3CCCCC3)sc12	96	-2	96	0	x	x	x
Cc1ncc([N+](=O)[O-])n1Cc1ccc(F)cc1	70*[inhibitor]	-3	91	6	98	-6	98
Cc1ccc(C(=O)N2CCN(c3ncccn3)CC2)cc1	100	-5	98	0	x	x	x
CCN1CCN(c2cc(C)c3cc(NC(=O)c4ccc(C)c(C)c4)ccc3n2)CC1	109	22	160*	10	153	24	104

Bioassay records from PubChem BioAssay.
